Measurements published in PubChem BioAssay.
Activity calls are given as the source filed them.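 Rule for the calls, unless noted: active = visually confirmed hit in the image check and inhibition above 20%; inconclusive = visually confirmed hit but inhibition not above 20%; inactive = no visual hit in the image check.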

Experiments:
[1] = inhibitors of TNFa-induced NFkB p65 translocation, primary screen, imaging, HUVEC, MLSMR starter and 10KST1 sets (AID 438;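 active = inhibition above 20% together with a positive visual image hit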;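 note: compound added about 3h40 before a 20 min TNFalpha stimulation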;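 for inhibition: signal is the nuclear over cytoplasmic p65 intensity ratio per well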); conditions: HUVEC TNFa-induced p65 nuclear translocation; cell count: measured here: nuclei count (cytotoxicity indicator), at 2.08 µM; inhibition: at 2 µM, stronger effect = higher value, 0% TNFa-plus-vehicle, 100% no-TNFa wells
[2] = endothelial E-selectin expression blockers – imaging, HUVEC, immunofluorescence, MLSMR starter and 10KST1 sets, primary screen (AID 487); conditions: HUVEC TNFalpha-induced E-selectin immunofluorescence imaging, at 2 µM; inhibition: stronger effect = higher value; nuclei count: measured here: cell number, toxicity;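 for inhibition: signal is fraction of cell area covered by stained E-selectin grains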;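 for nuclei count: 100% = median nuclei count of all wells on the same plate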
[3] = Primary imaging screen for DUSP6 inhibitors that restore phospho-Erk in transfected HeLa cells, chemical complementation (AID 609;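 active = compounds giving at least 50% inhibition in the cell-based MKP-3 phosphatase rescue imaging test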;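 for inhibition: phospho-Erk level distribution per well compared with pooled transfected vehicle control wells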); conditions: HeLa MKP-3 transfected, phospho-Erk imaging KS statistic, at 10 µM, cells stimulated with TPA for 15 min
[4] = molecular target: Dual specificity protein phosphatase 6 (Homo sapiens) (UniProt Q16828); experiment: as above; conditions: HeLa MKP-3 transfected, phospho-Erk imaging KS statistic; at 10 µM; stronger effect = higher value; cells stimulated with TPA for 15 min
[5] = molecular target: Voltage-gated potassium channel subunit beta-2 (Rattus norvegicus) (UniProt P62483); experiment: inhibitors of rat Kvbeta2 reductase activity – biochemical, NADPH fluorescence, primary screen (AID 622;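 active = fluorescence slope higher than the sample average by over 3 SD, cut at about -0.22 in these data, passing the limit was not always enough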;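 note: slope of raw intensity against log time taken from 70 to 1610 s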); conditions: recombinant KvBeta, 4-cyanobenzaldehyde reduction, at 10 µM, stronger effect = higher value
[6] = molecular target: Voltage-gated potassium channel subunit beta-2 (Rattus norvegicus) (UniProt P62483); experiment: enhancers of rat Kvbeta2 NADPH turnover – biochemical, NADPH fluorescence, primary screen (AID 623;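 active = NADPH fluorescence slope more negative than the mean of all samples by about 3 SD, 99.7% confidence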;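 note: fluorescence intensity change per second fitted from 20 to 320 s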); conditions: Recombinant KvBeta, NADPH fluorescence decrease slope, 10 min; at 10 µM; stronger effect = lower value
[7] = molecular target: Muscarinic acetylcholine receptor M4 (Homo sapiens) (UniProt P08173); experiment: M4-linked GIRK flux change, two-sided – cell-based, HEK293 M4/GIRK, thallium flux, BTC-AM, M4 allosteric agonist project, primary screen (AID 625;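 active = fluorescence slope after compound addition differing from the mean of all tested samples at 99.7% confidence, mostly higher but some lower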;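 note: thallium influx through GIRK channels coupled to M4 in HEK293 cells with BTC-AM dye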); conditions: at 10 µM, actives lie on both sides
Method in brief: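 Material – HEK293 cells with M4 receptor and GIRK channels · Buffer or medium – pH 7.3 thallium assay buffer · Doses – one dose, 10 µM final · Timing – cells overnight at 37 °C, BTC-AM loading 1 h, reads 2 min total · Measured by – kinetic fluorescence with BTC-AM dye · Controls – carbachol and DMSO controls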

[8] = inhibitors of larval lipid processing in zebrafish, primary screen, whole organism, PED6 fluorescence, gall bladder and intestine (AID 686;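 active = a full or partial loss of lipid-probe fluorescence in the fish gall bladder, intestine or both, judged by eye; inactive = no fluorescence loss, or compound toxic to the fish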;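 note: larvae 5 to 7 days old with five fish per well; signal comes from phospholipase A2 cleavage of quenched PED6 carried via bile; overnight exposure to compound and PED6 before scoring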); conditions: Zebrafish larvae PED6 lipid processing, fluorescence scoring; screened at 20 µM (by protocol)
Method in brief: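 system = live zebrafish larvae aged 5-7 days, whole organism | probe or stimulus = ingested quenched lipid PED6 at 100 nM | doses = 20 µM single dose | timing = overnight exposure | detection = fluorescence microscopy with visual scoring of gall bladder and intestine | read-out = visual per-well fluorescence inhibition score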

[9] = loss of swimming-algae plug formation – whole organism, Chlamydomonas reinhardtii, WT vs cilia-less mutant, absorbance, 96-well, primary screen (AID 463189;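 active = inhibition at or above 50% relative to wild type and mutant plate controls; inactive = inhibition below 50%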;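 note: 0% = wild type cc124 cells in DMSO and 100% = ciliumless bld1 mutant cells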); conditions: Chlamydomonas reinhardtii gravitaxis, OD600 absorbance, 2 days; at 10 µM; stronger effect = higher value
[10] = measured here: cell density z-score
[11] = measured here: nuclear c-Myc green intensity z-score
[12] = measured here: nuclear pErk red intensity z-score, stronger effect = higher value

Dual specificity protein phosphatase 6 (Homo sapiens), sequence (Q16828 whole entry, looked up): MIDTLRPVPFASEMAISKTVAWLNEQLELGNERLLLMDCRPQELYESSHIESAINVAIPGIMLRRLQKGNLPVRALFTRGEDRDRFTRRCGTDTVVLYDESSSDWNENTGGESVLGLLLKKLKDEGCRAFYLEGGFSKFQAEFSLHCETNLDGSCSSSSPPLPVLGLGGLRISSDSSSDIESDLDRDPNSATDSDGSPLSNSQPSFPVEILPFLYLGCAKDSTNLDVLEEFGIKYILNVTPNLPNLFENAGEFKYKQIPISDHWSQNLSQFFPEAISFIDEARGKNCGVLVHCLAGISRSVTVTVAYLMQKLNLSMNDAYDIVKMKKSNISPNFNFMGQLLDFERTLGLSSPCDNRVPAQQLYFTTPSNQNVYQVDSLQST
Voltage-gated potassium channel subunit beta-2 (Rattus norvegicus), sequence (P62483 whole entry, looked up): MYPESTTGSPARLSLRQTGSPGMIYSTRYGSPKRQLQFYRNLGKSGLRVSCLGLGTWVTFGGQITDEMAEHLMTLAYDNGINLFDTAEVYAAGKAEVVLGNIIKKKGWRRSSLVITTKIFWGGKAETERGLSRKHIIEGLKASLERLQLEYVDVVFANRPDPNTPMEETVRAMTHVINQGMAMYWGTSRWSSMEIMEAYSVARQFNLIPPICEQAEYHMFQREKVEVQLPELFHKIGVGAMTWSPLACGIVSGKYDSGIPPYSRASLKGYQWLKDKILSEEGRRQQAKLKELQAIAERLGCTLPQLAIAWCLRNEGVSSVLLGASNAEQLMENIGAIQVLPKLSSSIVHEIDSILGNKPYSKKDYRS
Muscarinic acetylcholine receptor M4 (Homo sapiens), sequence (P08173 whole entry, looked up): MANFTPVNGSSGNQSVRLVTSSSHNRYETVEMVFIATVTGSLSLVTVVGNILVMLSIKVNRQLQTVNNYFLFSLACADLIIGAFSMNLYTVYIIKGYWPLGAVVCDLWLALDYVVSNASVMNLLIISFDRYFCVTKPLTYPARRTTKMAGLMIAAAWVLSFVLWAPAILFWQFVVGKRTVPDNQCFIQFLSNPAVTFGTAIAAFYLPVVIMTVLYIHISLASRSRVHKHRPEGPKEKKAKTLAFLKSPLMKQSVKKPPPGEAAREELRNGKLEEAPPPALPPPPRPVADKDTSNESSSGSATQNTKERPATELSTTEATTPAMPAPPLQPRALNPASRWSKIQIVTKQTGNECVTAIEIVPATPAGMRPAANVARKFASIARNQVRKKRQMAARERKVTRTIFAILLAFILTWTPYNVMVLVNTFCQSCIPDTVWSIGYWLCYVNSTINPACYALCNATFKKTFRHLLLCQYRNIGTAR

Row | SMILES | cell count [1] | inhibition [1] | inhibition [2] | nuclei count [2] [%] | z-score [3, 10] | z-score [3, 11] | z-score [3, 12] | inhibition [4] | fluorescence slope [5] | NADPH fluorescence slope [6] | fluorescence slope [7] | outcome [8] | inhibition [9]
1 | Cc1sc(-n2c(C)cc(/C=N/n3cnnc3)c2C)c(C#N)c1C | 408 | 1.9% (inactive) | 29.3% (inactive) | 85.2 | -1.21 | -0.424 | 0.842 | 3.56% (inactive) | -0.546 (inactive) | -9.2e-05 (inactive) | 0.00473 (inactive) | inactive | 14% (inactive)
2 | CC(=O)Nc1ccc(OC(=O)CC2SC(=O)NC2=O)cc1 (stereo not drawn) | 552 | -6.8% (inactive) | -32.3% (inactive) | 97.7 | -1.89 | 0.746 | -1.34 | -2.91% (inactive) | -0.469 (inactive) | -3.2e-05 (inactive) | 0.00549 (inactive) | inactive | -6.84% (inactive)
3 | Cc1cccc(C)c1OCC(=O)Nc1cccc(-c2nnc(-c3ccccc3)o2)c1 | 634 | -2.9% (inactive) | 27.8% (inactive) | 82.9 | -2.16 | 1.5 | 0.715 | -9.53% (inactive) | -0.492 (inactive) | -4.2e-05 (inactive) | 0.00887 (inactive) | inactive | -17.1% (inactive)
4 | CC(C)c1nc2n[nH]c(N)c2c2c1CCCC2 | 576 | 2.1% (inactive) | -38.2% (inactive) | 148 | -0.386 | 1.02 | -1.27 | 7.21% (inactive) | -0.465 (inactive) | -8.5e-05 (inactive) | 0.00509 (inactive) | inactive | -2.96% (inactive)
5 | COC(=O)c1ccc(C2/C(=C(/O)c3ccc(OC)cc3)C(=O)C(=O)N2Cc2ccco2)cc1 (stereo not drawn) | 603 | -5.8% (inactive) | -47.8% (inactive) | 96.4 | -1.62 | 0.429 | -2.41 | -4.59% (inactive) | -0.4 (inactive) | 4.5e-06 (inactive) | 0.0058 (inactive) | inactive | -8.72% (inactive)
6 | Cc1cc(=O)oc2c(CN3CCC(C)CC3)c(O)c(Cl)cc12 | 654 | -6.9% (inactive) | -12% (inactive) | 171 | 0.311 | 0.013 | 0.217 | 1.12% (inactive) | -0.0249 (inactive) | 4.3e-06 (inactive) | 0.00736 (inactive) | inactive | -2.21% (inactive)
